From ChEMBL document CHEMBL1138064, “Discovery of N-[(3R)-1-azabicyclo[2.2.2]oct-3-yl]furo[2,3-c]pyridine-5-carboxamide, an agonist of the alpha7 nicotinic acetylcholine receptor, for the potential treatment of cognitive deficits in schizophrenia: synthesis and structure--activity relationship” (J Med Chem, 2006)

Experiments:
[1] = Ratio of drug level in brain against plasma in rat by MBUA method after 5 min; format: ADME, organism-based; settings: brain and plasma
[2] = target: Neuronal acetylcholine receptor subunit alpha-7 (Rattus norvegicus) (UniProt Q05941); assay: Activity at alpha-7 nAChR in Sprague-Dawley rat hippocampal neurons assessed as induction of MLA-inhibited desensitizing inward current at 3 uM relative to (-)-nicotine; format: functional, tissue-based; parameters: scale not given: the % may be the effect or the level left; settings: Hippocampus
Outline: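 Rat hippocampal neurons were recorded by whole-cell patch clamp with rapid agonist application. Desensitizing inward currents were measured, and α7 mediation was tested with MLA (10 nM), n = 3.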

Rattus norvegicus = assay: Reversal of amphetamine-induced gating deficit in Sprague-Dawley at 10 mg/kg, iv; format: functional
Outline: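 Anesthetised rats; d-amphetamine 1 mg/kg iv given to disrupt auditory gating recorded in the hippocampal CA3 region (conditioning vs test responses, analogous to human P50). Agonist given iv afterwards; read-out is % gating versus amphetamine-alone. The 10 mg/kg dose was run as a separate experiment. Brain drug levels were measured after the iv doses.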

[3] = target: Adrenergic receptor alpha-2 (Homo sapiens) (UniProt P08913+P18825+P18089); assay: Inhibition of adrenergic alpha2 receptor at 1 uM; format: protein assay
[4] = target: Type-1 angiotensin II receptor (Homo sapiens) (UniProt P30556); assay: Inhibition of AT1 receptor at 1 uM
[5] = target: Type-2 angiotensin II receptor (Homo sapiens) (UniProt P50052); assay: Inhibition of AT2 receptor at 1 uM
[6] = target: GABA-A receptor; anion channel (Homo sapiens) (UniProt P14867+P47870+P18507+P28472+P48169+Q99928+Q9UN88+P34903+O00591+O14764+Q8N1C3+P18505+P78334+P47869+P31644+Q16445); assay: Inhibition of central BZD receptor at 1 uM; format: protein-complex assay
[7] = target: Cannabinoid receptor 1 (Homo sapiens) (UniProt P21554); assay: Inhibition of CB1 receptor at 1 uM
[8] = target: Cannabinoid receptor 2 (Homo sapiens) (UniProt P34972); assay: Inhibition of CB2 receptor at 1 uM
Cannabinoid receptor 2 (Homo sapiens), sequence (P34972 whole entry): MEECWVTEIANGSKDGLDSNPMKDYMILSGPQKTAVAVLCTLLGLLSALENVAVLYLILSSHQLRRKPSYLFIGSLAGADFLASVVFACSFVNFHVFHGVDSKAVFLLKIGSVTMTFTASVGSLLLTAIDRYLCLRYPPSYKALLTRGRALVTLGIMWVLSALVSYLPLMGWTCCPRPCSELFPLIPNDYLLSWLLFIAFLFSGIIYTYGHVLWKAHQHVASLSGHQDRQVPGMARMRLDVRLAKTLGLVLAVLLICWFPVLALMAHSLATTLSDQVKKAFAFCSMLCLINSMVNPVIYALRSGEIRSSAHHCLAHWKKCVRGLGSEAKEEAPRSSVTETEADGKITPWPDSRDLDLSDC

[9] = target: D(1A) dopamine receptor (Homo sapiens) (UniProt P21728); assay: Inhibition of D1 receptor at 1 uM
[10] = target: D(1B) dopamine receptor (Homo sapiens) (UniProt P21918); assay: Inhibition of D5 receptor at 1 uM
D(1B) dopamine receptor (Homo sapiens), sequence (P21918 whole entry): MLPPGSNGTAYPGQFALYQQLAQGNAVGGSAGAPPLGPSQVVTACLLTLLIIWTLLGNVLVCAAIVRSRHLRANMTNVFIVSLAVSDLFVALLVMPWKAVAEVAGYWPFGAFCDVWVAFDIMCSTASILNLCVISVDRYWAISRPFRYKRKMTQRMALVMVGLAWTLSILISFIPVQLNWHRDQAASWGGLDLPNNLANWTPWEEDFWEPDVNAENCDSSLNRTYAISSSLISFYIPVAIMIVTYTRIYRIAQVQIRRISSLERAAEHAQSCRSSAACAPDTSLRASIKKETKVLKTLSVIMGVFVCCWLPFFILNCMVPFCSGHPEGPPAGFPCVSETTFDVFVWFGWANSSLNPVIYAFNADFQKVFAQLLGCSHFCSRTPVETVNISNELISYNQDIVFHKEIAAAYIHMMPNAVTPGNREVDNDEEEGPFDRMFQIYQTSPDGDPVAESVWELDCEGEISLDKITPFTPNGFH

[11] = target: 5-hydroxytryptamine receptor 5A (Homo sapiens) (UniProt P47898); assay: Inhibition of 5HT5A receptor at 1 uM
[12] = target: 5-hydroxytryptamine receptor 6 (Homo sapiens) (UniProt P50406); assay: Inhibition of 5HT6 receptor at 1 uM
[13] = target: Sigma non-opioid intracellular receptor 1 (Homo sapiens) (UniProt Q99720); assay: Inhibition of sigma receptor at 1 uM
Sigma non-opioid intracellular receptor 1 (Homo sapiens), sequence (Q99720 whole entry): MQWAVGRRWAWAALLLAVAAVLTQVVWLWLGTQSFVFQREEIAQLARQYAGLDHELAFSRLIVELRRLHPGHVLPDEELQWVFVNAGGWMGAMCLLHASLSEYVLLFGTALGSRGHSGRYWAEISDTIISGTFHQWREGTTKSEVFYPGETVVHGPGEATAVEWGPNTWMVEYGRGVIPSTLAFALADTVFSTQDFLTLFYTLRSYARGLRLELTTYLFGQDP

[14] = target: Somatostatin receptor (Homo sapiens) (UniProt P35346+P30874+P31391+P30872+P32745); assay: Inhibition of sst receptor at 1 uM; format: protein assay
Homo sapiens [15] = species: Homo sapiens; assay: Inhibition of chloride channel at 1 uM
[16] = target: Prostaglandin G/H synthase 2 (Homo sapiens) (UniProt P35354); assay: Inhibition of COX2 at 1 uM
Prostaglandin G/H synthase 2 (Homo sapiens), sequence (P35354 whole entry): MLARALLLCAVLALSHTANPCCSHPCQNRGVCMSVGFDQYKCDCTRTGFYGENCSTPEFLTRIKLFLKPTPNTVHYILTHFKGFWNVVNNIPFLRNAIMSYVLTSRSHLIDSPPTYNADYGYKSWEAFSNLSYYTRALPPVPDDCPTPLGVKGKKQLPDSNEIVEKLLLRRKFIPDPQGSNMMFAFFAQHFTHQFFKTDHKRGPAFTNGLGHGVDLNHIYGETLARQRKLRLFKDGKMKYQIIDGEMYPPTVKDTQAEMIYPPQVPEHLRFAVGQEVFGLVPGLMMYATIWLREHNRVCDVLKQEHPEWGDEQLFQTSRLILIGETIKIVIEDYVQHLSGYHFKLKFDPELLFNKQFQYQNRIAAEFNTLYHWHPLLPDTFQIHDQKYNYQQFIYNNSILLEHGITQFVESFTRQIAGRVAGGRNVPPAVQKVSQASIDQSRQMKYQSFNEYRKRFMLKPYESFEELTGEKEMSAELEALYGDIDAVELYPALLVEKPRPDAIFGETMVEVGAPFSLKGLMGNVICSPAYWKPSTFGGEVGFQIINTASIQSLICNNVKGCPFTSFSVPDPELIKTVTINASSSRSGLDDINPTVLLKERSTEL

[17] = target: cGMP-dependent 3',5'-cyclic phosphodiesterase (Homo sapiens) (UniProt O00408); assay: Inhibition of PDE2 at 1 uM
[18] = target: Phosphodiesterase 3 (Homo sapiens) (UniProt Q14432+Q13370); assay: Inhibition of PDE3 at 1 uM; format: protein assay
[19] = target: Angiotensin-converting enzyme (Homo sapiens) (UniProt P12821); assay: Inhibition of ACE at 1 uM
Angiotensin-converting enzyme (Homo sapiens), sequence (P12821 whole entry): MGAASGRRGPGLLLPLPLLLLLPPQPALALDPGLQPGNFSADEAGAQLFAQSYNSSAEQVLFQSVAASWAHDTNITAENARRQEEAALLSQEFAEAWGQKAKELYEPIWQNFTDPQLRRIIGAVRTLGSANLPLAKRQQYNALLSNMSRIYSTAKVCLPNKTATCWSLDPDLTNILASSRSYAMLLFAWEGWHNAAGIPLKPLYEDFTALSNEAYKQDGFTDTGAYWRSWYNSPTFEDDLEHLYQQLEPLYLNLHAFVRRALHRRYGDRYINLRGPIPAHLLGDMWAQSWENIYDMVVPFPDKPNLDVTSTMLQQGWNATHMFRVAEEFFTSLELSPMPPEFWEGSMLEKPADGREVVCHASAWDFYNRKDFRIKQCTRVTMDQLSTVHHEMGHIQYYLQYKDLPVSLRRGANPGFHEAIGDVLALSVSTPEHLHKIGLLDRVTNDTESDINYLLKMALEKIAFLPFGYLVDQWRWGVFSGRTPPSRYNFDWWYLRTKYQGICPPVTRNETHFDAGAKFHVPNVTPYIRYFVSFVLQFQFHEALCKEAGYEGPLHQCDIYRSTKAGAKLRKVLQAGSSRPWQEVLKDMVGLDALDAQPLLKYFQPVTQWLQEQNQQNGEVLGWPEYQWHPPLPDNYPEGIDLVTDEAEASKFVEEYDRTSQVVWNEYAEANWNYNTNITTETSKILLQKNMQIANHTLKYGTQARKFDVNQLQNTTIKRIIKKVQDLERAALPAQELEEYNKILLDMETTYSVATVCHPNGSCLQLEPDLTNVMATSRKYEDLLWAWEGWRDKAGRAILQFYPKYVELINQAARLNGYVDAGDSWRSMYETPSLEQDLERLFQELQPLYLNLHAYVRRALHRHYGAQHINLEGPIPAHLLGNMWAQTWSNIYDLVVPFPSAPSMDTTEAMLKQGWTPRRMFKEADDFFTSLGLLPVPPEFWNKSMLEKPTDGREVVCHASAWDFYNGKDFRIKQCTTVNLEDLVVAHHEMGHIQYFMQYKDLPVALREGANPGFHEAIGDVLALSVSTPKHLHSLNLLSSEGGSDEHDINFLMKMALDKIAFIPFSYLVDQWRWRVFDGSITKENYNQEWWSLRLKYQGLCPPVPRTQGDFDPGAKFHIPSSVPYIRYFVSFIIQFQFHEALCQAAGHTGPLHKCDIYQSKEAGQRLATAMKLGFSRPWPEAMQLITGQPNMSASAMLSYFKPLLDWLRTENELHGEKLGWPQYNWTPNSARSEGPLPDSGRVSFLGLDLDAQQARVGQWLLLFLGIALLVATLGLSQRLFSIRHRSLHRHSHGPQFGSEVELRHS

[20] = target: Protein kinase C (PKC) (Homo sapiens) (UniProt O94806+P41743+P17252+P05129+Q05655+P05771+Q05513+Q02156+P24723+Q15139+Q04759); assay: Inhibition of PKC at 1 uM; format: protein assay
[21] = target: Tyrosine 3-monooxygenase (Homo sapiens) (UniProt P07101); assay: Inhibition of tyrosine hydroxylase at 1 uM
Tyrosine 3-monooxygenase (Homo sapiens), sequence (P07101 whole entry): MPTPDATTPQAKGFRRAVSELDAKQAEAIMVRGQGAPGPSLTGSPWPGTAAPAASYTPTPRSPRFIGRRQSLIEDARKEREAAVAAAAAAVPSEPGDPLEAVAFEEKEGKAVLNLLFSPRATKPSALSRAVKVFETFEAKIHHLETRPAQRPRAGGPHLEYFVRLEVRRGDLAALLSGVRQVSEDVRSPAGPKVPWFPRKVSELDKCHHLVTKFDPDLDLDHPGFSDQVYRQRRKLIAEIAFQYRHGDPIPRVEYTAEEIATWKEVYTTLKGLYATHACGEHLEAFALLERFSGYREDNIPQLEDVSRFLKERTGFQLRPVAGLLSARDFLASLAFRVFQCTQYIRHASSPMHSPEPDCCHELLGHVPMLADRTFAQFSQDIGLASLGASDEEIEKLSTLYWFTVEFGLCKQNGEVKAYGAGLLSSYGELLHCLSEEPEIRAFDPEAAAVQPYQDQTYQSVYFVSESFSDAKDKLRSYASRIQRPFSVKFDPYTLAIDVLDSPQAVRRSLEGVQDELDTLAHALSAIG

[22] = target: Sodium/potassium-transporting ATPase (Homo sapiens) (UniProt P05023+P14415+P05026+P50993+P54709+P13637+Q13733+P54710); assay: Inhibition of Sodium/potassium-transporting ATPase at 1 uM; format: protein-complex assay
[23] = Activity at alpha7-5HT3 chimera expressed in SHEP1 cells by FLIPR assay; format: functional, cell-based; settings: Homo sapiens, SH-EP1
Outline: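 Cell-based FLIPR functional assay in SH-EP1 cells expressing the α7-5HT3 chimera. Values are the average of at least five experiments for most compounds.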

[24] = target: Neuronal acetylcholine receptor subunit alpha-7 (Rattus norvegicus, UniProt Q05941); assay: Displacement of [3H]MLA from alpha-7 nAChR in Sprague-Dawley rat brain homogenates; format: tissue-based
Outline: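 Rat brain homogenate binding assay with [3H]MLA as radioligand. Values are the average of two or more experiments.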

[25] = target: Neuronal acetylcholine receptor; alpha4/beta2 (Rattus norvegicus) (UniProt P09483+P12390); assay: Inhibition of [3H]cytisine binding to alpha4beta2 nAChR in rat brain homogenate at 1 uM; format: tissue-based
Outline: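 Radioligand displacement in rat brain homogenate with [³H]cytisine as the α4β2 ligand; test compound at 1 µM; value reported as % block of binding.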

[26] = target: Adenosine receptor A1 (Homo sapiens) (UniProt P30542); assay: Inhibition of adenosine A1 receptor at 1 uM
[27] = Metabolic stability in Sprague-Dawley rat liver microsomes after 1 hr; format: ADME, Microsome; settings: read-out: Stability
Outline: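 Rat liver microsomes incubated with compound, in vitro metabolism; read-out is percent of parent remaining at 1 h.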

[28] = target: Serotonin 3 (5-HT3) receptor; assay: Binding affinity to 5HT3 receptor; format: protein-complex assay, Homo sapiens
[29] = target: Serotonin 3 (5-HT3) receptor; assay: Activity at 5HT3 receptor expressed in SHEP1 cells by FLIPR assay; format: functional, cell-based, Homo sapiens
Outline: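 Cell-based FLIPR functional assay in SH-EP1 cells expressing 5-HT3.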

Homo sapiens [30] = species: Homo sapiens; assay: Inhibition of GABA receptor at 1 uM
[31] = target: C-X-C chemokine receptor type 2 (Homo sapiens) (UniProt P25025); assay: Inhibition of CXCR2 at 1 uM
[32] = target: Histamine H1 receptor (Homo sapiens) (UniProt P35367); assay: Inhibition of central histamine H1 receptor at 1 uM
[33] = target: Histamine H2 receptor (Homo sapiens) (UniProt P25021); assay: Inhibition of histamine H2 receptor at 1 uM
Histamine H2 receptor (Homo sapiens), sequence (P25021 whole entry): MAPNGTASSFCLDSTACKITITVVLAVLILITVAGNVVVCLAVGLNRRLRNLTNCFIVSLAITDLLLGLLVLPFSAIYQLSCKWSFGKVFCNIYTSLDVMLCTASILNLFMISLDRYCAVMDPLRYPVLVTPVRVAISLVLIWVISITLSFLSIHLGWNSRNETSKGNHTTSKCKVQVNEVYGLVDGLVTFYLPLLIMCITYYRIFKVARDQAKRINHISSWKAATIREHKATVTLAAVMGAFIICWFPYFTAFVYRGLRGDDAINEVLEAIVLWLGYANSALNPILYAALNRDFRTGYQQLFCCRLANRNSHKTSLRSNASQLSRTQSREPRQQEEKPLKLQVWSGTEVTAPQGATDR

Homo sapiens [34] = species: Homo sapiens; assay: Inhibition of ML1 receptor at 1 uM
[35] = target: Muscarinic acetylcholine receptor M4 (Homo sapiens) (UniProt P08173); assay: Inhibition of M4 receptor at 1 uM
Muscarinic acetylcholine receptor M4 (Homo sapiens), sequence (P08173 whole entry): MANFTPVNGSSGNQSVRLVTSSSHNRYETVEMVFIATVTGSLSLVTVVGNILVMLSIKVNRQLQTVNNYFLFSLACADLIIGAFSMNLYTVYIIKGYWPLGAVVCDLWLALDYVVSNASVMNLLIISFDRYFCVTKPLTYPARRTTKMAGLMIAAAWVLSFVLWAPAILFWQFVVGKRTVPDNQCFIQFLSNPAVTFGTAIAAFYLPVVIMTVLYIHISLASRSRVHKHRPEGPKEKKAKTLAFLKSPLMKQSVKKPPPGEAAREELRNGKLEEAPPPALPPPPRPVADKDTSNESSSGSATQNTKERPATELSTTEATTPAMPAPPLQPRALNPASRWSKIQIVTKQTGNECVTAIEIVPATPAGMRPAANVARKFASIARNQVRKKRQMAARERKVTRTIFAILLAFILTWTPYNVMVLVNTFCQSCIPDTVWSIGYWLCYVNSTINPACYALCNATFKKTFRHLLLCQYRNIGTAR

[36] = target: Kappa-type opioid receptor (Homo sapiens) (UniProt P41145); assay: Inhibition of human kappa opioid receptor at 1 uM
Homo sapiens [37] = species: Homo sapiens; assay: Inhibition of PCP receptor at 1 uM
[38] = target: 5-hydroxytryptamine receptor 2A (Homo sapiens) (UniProt P28223); assay: Inhibition of 5HT2A receptor at 1 uM
5-hydroxytryptamine receptor 2A (Homo sapiens), sequence (P28223 whole entry): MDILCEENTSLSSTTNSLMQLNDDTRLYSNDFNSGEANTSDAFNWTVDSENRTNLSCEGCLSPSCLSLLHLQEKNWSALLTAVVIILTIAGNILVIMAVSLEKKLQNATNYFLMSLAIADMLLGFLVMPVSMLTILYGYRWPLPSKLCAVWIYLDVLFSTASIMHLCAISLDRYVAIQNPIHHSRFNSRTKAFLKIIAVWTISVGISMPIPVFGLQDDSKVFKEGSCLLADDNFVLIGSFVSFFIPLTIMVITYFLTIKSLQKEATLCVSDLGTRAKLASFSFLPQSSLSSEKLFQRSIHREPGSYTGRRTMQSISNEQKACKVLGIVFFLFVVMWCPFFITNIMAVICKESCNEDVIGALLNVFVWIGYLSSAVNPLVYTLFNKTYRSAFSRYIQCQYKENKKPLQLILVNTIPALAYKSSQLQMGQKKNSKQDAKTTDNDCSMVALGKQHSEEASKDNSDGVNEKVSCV

[39] = target: Vasopressin V1a receptor (Homo sapiens) (UniProt P37288); assay: Inhibition of V1A receptor at 1 uM

With `O=C(N[C@H]1CN2CCC1CC2)c1cc2ccoc2cn1` [PHA-543613] as the compound, how does the Kp at 5 min [1] read?
The Kp at 5 min was 1.5.

What about the Activity [2] of the same compound?
Its Activity is 103%.

What about the Activity (Rattus norvegicus) of the same compound?
Its Activity is 51%.

And the inhibition [3]?
Its inhibition is 14%.

What about the inhibition [4] of the same compound?
Its inhibition is 16%.

And the inhibition [5]?
Its inhibition is under 10%.

What about the inhibition [6] of the same compound?
Its inhibition is under 10%.

And the inhibition [7]?
The inhibition was under 10%.

What about the inhibition [8] of the same compound?
The inhibition was under 10%.

What about the inhibition [9] of the same compound?
Its inhibition is under 10%.

What about the inhibition [10] of the same compound?
Its inhibition is under 10%.

And the inhibition [11]?
The inhibition was under 10%.

And the inhibition [12]?
The inhibition was under 10%.

And the inhibition [13]?
Its inhibition is under 10%.

What about the inhibition [14] of the same compound?
The inhibition was under 10%.

What about the inhibition (Homo sapiens [15]) of the same compound?
The inhibition was under 10%.

What about the inhibition [16] of the same compound?
The inhibition was 14%.

What about the inhibition [17] of the same compound?
Its inhibition is 25%.

What about the inhibition [18] of the same compound?
The inhibition was under 10%.

And the inhibition [19]?
Its inhibition is under 10%.

And the inhibition [20]?
Its inhibition is 18%.

And the inhibition [21]?
The inhibition was under 10%.

And the inhibition [22]?
Its inhibition is under 10%.

What about the EC50 [23] of the same compound?
Its EC50 is 65 nM.

What about the Ki [24] of the same compound?
The Ki was 8.8 nM.

What about the inhibition [25] of the same compound?
Its inhibition is 13%.

What about the inhibition [26] of the same compound?
The inhibition was under 10%.

What about the remaining at 1 h [27] of the same compound?
The remaining at 1 h was 55%.

What about the Ki [28] of the same compound?
The Ki was 511 nM.

What about the Ki [29] of the same compound?
The Ki was 628 nM.

And the inhibition (Homo sapiens [30])?
The inhibition was under 10%.

What about the inhibition [31] of the same compound?
The inhibition was under 10%.

What about the inhibition [32] of the same compound?
Its inhibition is under 10%.

And the inhibition [33]?
Its inhibition is under 10%.

What about the inhibition (Homo sapiens [34]) of the same compound?
Its inhibition is 11%.

And the inhibition [35]?
The inhibition was under 10%.

And the inhibition [36]?
The inhibition was under 10%.

What about the inhibition (Homo sapiens [37]) of the same compound?
Its inhibition is under 10%.

And the inhibition [38]?
The inhibition was under 10%.

What about the inhibition [39] of the same compound?
Its inhibition is 14%.
